Experimental data as given in ChEMBL document CHEMBL1124765, “Synthesis and biological properties of novel phosphotriesters: a new approach to the introduction of biologically active nucleotides into cells” (J Med Chem, 1990).
Values after ≈ are worked out from the molar mass of the structure shown.

Experiments:
Oryctolagus cuniculus = organism: Oryctolagus cuniculus; assay: Evaluated for the minimum cytotoxic concentration (MCC) upon preincubation of rabbit kidney cells in medium containing 10% fetal calf serum at 37 degree Celsius for 24 hr; assay type: functional; details: Oryctolagus cuniculus, kidney; read-out: MCC
Method in brief: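 Primary rabbit kidney cell cultures were exposed to compounds, some preincubated 24 h at 37 °C in medium with 10% fetal calf serum. The minimum cytotoxic concentration was the level causing a microscopically detectable change in normal cell morphology.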

Mus musculus [1] = assay: Topical treatment of intracutaneous TK- herpes simplex virus type 1 of strain VMW 1837 infection of Nu/nu mice for mean day of appearance of skin lesions and/or paralysis of the hind legs at 3% concentration (v/v in DMSO); assay type: functional
Method in brief: (§1)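 Inocula were TK⁻ HSV-1 at 10⁶ CCID50/0.05 mL or HSV-1 KOS at 10^4.7 PFU/0.05 mL. Test formulations in DMSO were applied topically four times daily for 5 days, starting at infection. Skin lesions, hind-leg paralysis and death were recorded daily for 28 (KOS) or 49 (TK⁻) days, with five mice per group.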

Mus musculus [2] = assay: Topical treatment of intracutaneous TK- herpes simplex virus type 1 of strain VMW 1837 infection of Nu/nu mice for mean day of appearance of skin lesions and/or paralysis of the hind legs at 1% concentration (v/v in DMSO); assay type: functional; method in brief: as §1
Vaccinia virus = assay: Evaluated for the minimum inhibitory concentration (MIC) in primary rabbit kidney (PRK) by 50% against vaccinia virus; assay type: functional; details: Orthopoxvirus vaccinia
Method in brief: (§2)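 Confluent primary rabbit kidney cell monolayers were infected with 100 CCID50 of virus. After 1 h adsorption, residual virus was removed and cells were incubated with serial compound concentrations. Cytopathogenicity was scored once it reached completion in untreated infected controls. The endpoint was the concentration reducing virus-induced cytopathogenicity by 50%.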

Mus musculus [3] = assay: Topical treatment of intracutaneous TK- herpes simplex virus type 1 of strain VMW 1837 infection of Nu/nu mice for mean day of appearance of skin lesions and/or paralysis of the hind legs at 0.3% concentration (v/v in DMSO); assay type: functional; method in brief: as §1
Human alphaherpesvirus 1 [4] = assay: Evaluated for the minimum inhibitory concentration (MIC) in primary rabbit kidney (PRK) by 50% against TK- herpes simplex virus type 1 (TK- HSV-1) with strain VMW 1837; assay type: functional; method in brief: as §2
Mus musculus [5] = assay: Topical treatment of intracutaneous HSV-1(KOS) herpes simplex virus type 1 infection of Nu/nu mice for mean day of appearance of skin lesions and/or paralysis of the hind legs at 3% concentration (v/v in DMSO); assay type: functional; method in brief: as §1
Human alphaherpesvirus 1 [6] = assay: Evaluated for the minimum inhibitory concentration (MIC) in primary rabbit kidney (PRK) by 50% against herpes simplex virus type-1 (HSV-1) with strains KOS; assay type: functional
Method in brief: (§3)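 Confluent primary rabbit kidney cell cultures infected with 100 CCID50 virus; after 1 h adsorption residual virus removed and cells incubated with varying compound concentrations. Cytopathogenicity scored when complete in infected untreated controls; MIC = concentration reducing virus-induced cytopathogenicity by 50%. Compounds tested as such or after preincubation in medium with 10% fetal calf serum, 24 h, 37 °C.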

Human alphaherpesvirus 1 [7] = assay: Evaluated for the minimum inhibitory concentration (MIC) in primary rabbit kidney (PRK) by 50% against TK- herpes simplex virus type 1 (TK- HSV-1) with strain B2006; assay type: functional; method in brief: as §2
Human alphaherpesvirus 2 [8] = assay: Evaluated for the minimum inhibitory concentration (MIC) in primary rabbit kidney (PRK) by 50% against herpes simplex virus type-2 (HSV-2) with strains Lyons; assay type: functional; method in brief: as §3
[9] = system: Vesicular stomatitis virus; assay: Evaluated for the minimum inhibitory concentration (MIC) in primary rabbit kidney (PRK) by 50% against vesicular stomatitis virus; assay type: functional; method in brief: as §2
Mus musculus [10] = assay: Topical treatment of intracutaneous HSV-1(KOS) herpes simplex virus type 1 infection of Nu/nu mice for mean day of appearance of skin lesions and/or paralysis of the hind legs at 1% concentration (v/v in DMSO); assay type: functional; method in brief: as §1
Human alphaherpesvirus 2 [11] = assay: Evaluated for the minimum inhibitory concentration (MIC) in primary rabbit kidney (PRK) by 50% against herpes simplex virus type-2 (HSV-2) with strains G; assay type: functional; method in brief: as §2
Human alphaherpesvirus 1 [12] = assay: Evaluated for the minimum inhibitory concentration (MIC) in primary rabbit kidney (PRK) by 50% against herpes simplex virus type-1 (HSV-1) with strains McIntyre; assay type: functional; method in brief: as §3
Mus musculus [13] = assay: Topical treatment of intracutaneous HSV-1(KOS) herpes simplex virus type 1 infection of Nu/nu mice for mean day of appearance of skin lesions and/or paralysis of the hind legs at 0.3% concentration (v/v in DMSO); assay type: functional; method in brief: as §1
Human alphaherpesvirus 1 [14] = assay: Evaluated for the minimum inhibitory concentration (MIC) in primary rabbit kidney (PRK) by 50% against herpes simplex virus type-1 (HSV-1) with strains F; assay type: functional; method in brief: as §3
Human alphaherpesvirus 2 [15] = assay: Evaluated for the minimum inhibitory concentration (MIC) in primary rabbit kidney (PRK) by 50% against herpes simplex virus type-2 (HSV-2) with strains 196; assay type: functional; method in brief: as §3
[16] = pKa value was determined; assay type: physicochemical

| Compound | MCC (Oryctolagus cuniculus) [µg/mL] | Mean day appearance of lesions (Mus musculus [1]) | Mean day appearance of lesions (Mus musculus [2]) | MIC (Vaccinia virus) [µg/mL] | Mean day appearance of lesions (Mus musculus [3]) | MIC (Human alphaherpesvirus 1 [4]) [µg/mL] | Mean day appearance of lesions (Mus musculus [5]) | MIC (Human alphaherpesvirus 1 [6]) [µg/mL] | MIC (Human alphaherpesvirus 1 [7]) [µg/mL] | MIC (Human alphaherpesvirus 2 [8]) [µg/mL] | MIC [9] [µg/mL] | Mean day appearance of lesions (Mus musculus [10]) | MIC (Human alphaherpesvirus 2 [11]) [µg/mL] | MIC (Human alphaherpesvirus 1 [12]) [µg/mL] | Mean day appearance of lesions (Mus musculus [13]) | MIC (Human alphaherpesvirus 1 [14]) [µg/mL] | MIC (Human alphaherpesvirus 2 [15]) [µg/mL] | pKa [16] |
| --- | --- | --- | --- | --- | --- | --- | --- | --- | --- | --- | --- | --- | --- | --- | --- | --- | --- | --- |
| O=c1[nH]c(=O)n([C@H]2C[C@H](O)[C@@H](CO)O2)cc1/C=C/Br [BRIVUDINE] | > 400 | 10.8 | 9.7 | 7 (≈ 21 µM) | 8.8 | 300 (≈ 901 µM) | 9.4 | 0.02 (≈ 0.06 µM) | 200 (≈ 600 µM) | 40 (≈ 120 µM) | > 400 | 9.4 | 4 (≈ 12 µM) | 0.02 (≈ 0.06 µM) | 6.2 | 0.02 (≈ 0.06 µM) | 150 (≈ 450 µM) | – |
| CC(=O)O[C@H]1C[C@H](n2cc(C)c(=O)[nH]c2=O)O[C@@H]1COP(=O)(OC[C@H]1O[C@@H](n2cc(C)c(=O)[nH]c2=O)C[C@@H]1OC(C)=O)Oc1ccc(S(C)(=O)=O)cc1 | – | – | – | – | – | – | – | – | – | – | – | – | – | – | – | – | – | 7.83 |
